Assay results published in ChEMBL document CHEMBL1151811, “Isolation, structure elucidation, and biological activity of virgineone from Lachnum Wirgineum using the genome-wide Candida albicans fitness test” (2009).
Converted amounts (≈) assume the structure as drawn. The source made the active and inactive calls. The rule behind the calls is not given here.

Experiments:
[1] = tested on: Trichophyton mentagrophytes; assay: Antifungal activity against Trichophyton mentagrophytes MF7004 after 20 hrs; format: functional; settings: MF7004, 20 h
Outline: (§1)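 Broth MIC with cells seeded at 10⁵ cfu/mL and exposed to 2-fold serial compound dilutions in growth medium, 37 °C for 20 h. MIC taken as the minimum inhibitory concentration.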

Candida albicans [2] = assay: Antifungal activity against Candida albicans MY1055 infected in DBA/2 mouse assessed as reduction in fugal CFU treated mouse twice daily measured after 4 days postinfection; format: functional, organism-based
Outline: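 DBA/2 mice (5 per group) were infected iv via lateral tail vein with 2.51 × 10⁴ cfu/mouse. They were dosed ip twice daily at 100 or 50 mg/kg in 5% DMSO/sterile water. On day 4, kidneys were homogenized in saline, diluted 10-fold serially, plated on SDA and incubated at 35 °C for 30–48 h. Cfu/g kidney were compared with sham-treated controls by paired two-tailed t-test.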

Aspergillus fumigatus [3] = assay: Antifungal activity against Aspergillus fumigatus MF5568 after 20 hrs; format: functional; settings: MF5568, 20 h; outline: as §1
Candida albicans [4] = assay: Antifungal activity against Candida albicans MY1055 after 20 hrs; format: functional; settings: MY1055, 20 h
Outline: (§2)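 Broth MIC. Cells inoculated at 10⁵ cfu/mL in growth medium with 2-fold serial dilutions of compound. Incubated 20 h at 37 °C. MIC taken as minimum inhibitory concentration. For line 2 the medium held 50% mouse serum.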

Aspergillus fumigatus [5] = assay: Antifungal activity against Aspergillus fumigatus MF5568 in presence of 50% human serum after 20 hrs; format: functional; settings: MF5568, 20 h; outline: as §1
Candida albicans [6] = assay: Antifungal activity against Candida albicans MY1055 infected in DBA/2 mouse assessed as mouse mortality at 50 mg/kg, ip twice daily measured after 4 days postinfection; format: functional; settings: route intraperitoneal
Outline: (§3)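 Mice infected iv via lateral tail vein with C. albicans MY1055 at 2.51 × 10⁴ cfu/mouse. Five DBA/2 mice per group, dosed ip twice daily; compound formulated in 5% DMSO in sterile distilled water. Mortality and general health observed for 4 days after challenge.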

Nakaseomyces glabratus = assay: Antifungal activity against Candida glabrata MY1381 after 20 hrs; format: functional; settings: MY1381, 20 h; outline: as §2
Candida albicans [7] = assay: Antifungal activity against Candida albicans MY1055 in presence of 50% mouse serum after 20 hrs; format: functional; settings: MY1055, 20 h; outline: as §2
Candida parapsilosis = assay: Antifungal activity against Candida parapsilosis ATCC 22019 after 20 hrs; format: functional; settings: Lodderomyces parapsilosis, ATCC 22019, 20 h; outline: as §2
Staphylococcus aureus = assay: […] activity against Staphylococcus aureus MB2865; format: functional
Pichia kudriavzevii = assay: Antifungal activity against Candida krusei ATCC 6258 after 20 hrs; format: functional; settings: ATCC 6258, 20 h; outline: as §2
Candida albicans [8] = assay: Antifungal activity against Candida albicans MY1055 infected in DBA/2 mouse assessed as mouse mortality at 100 mg/kg, ip twice daily measured after 4 days postinfection; format: functional; settings: route intraperitoneal; outline: as §3
Clavispora lusitaniae = assay: Antifungal activity against Candida lusitaniae MY1396 after 20 hrs; format: functional; settings: MY1396, 20 h; outline: as §1

Row | Compound | MIC [1] [µg/mL] | Activity (Candida albicans [2]) | MIC (Aspergillus fumigatus [3]) [µg/mL] | MIC (Candida albicans [4]) [µg/mL] | MIC (Aspergillus fumigatus [5]) [µg/mL] | Activity (Candida albicans [6]) [%] | MIC (Nakaseomyces glabratus) [µg/mL] | MIC (Candida albicans [7]) [µg/mL] | MIC (Candida parapsilosis) [µg/mL] | MIC (Staphylococcus aureus) [µg/mL] | MIC (Pichia kudriavzevii) [µg/mL] | Activity (Candida albicans [8]) [%] | MIC (Clavispora lusitaniae) [µg/mL]
1 | CC(CCCCCCCCC(=O)CCCCCCCCCC(O)CO[C@@H]1O[C@H](CO)[C@@H](O)[C@H](O)[C@@H]1O)C(=O)C1=C(O)C(Cc2ccc(O)cc2)NC1=O (stereo partly drawn) [VIRGINEONE] | 8 (≈ 10.7 µM) | inactive | 8 (≈ 10.7 µM) | 8 (≈ 10.7 µM) | > 32 | 40 | 8 (≈ 10.7 µM) | > 32 | 8 (≈ 10.7 µM) | 16 (≈ 21.3 µM) | 16 (≈ 21.3 µM) | 100 | 4 (≈ 5.33 µM)
2 | CC[C@H](C)C[C@H](C)CCCCCCCCC(=O)N[C@H]1C[C@@H](O)[C@@H](NCCN)NC(=O)[C@@H]2[C@@H](O)CCN2C(=O)[C@H]([C@H](O)CCN)NC(=O)[C@H]([C@H](O)[C@@H](O)c2ccc(O)cc2)NC(=O)[C@@H]2C[C@@H](O)CN2C(=O)[C@H]([C@@H](C)O)NC1=O [CASPOFUNGIN] | 32 (≈ 29.3 µM) | – | 32 (≈ 29.3 µM) | 0.5 (≈ 0.457 µM) | 32 | – | 0.25 (≈ 0.229 µM) | 0.25 | 0.5 (≈ 0.457 µM) | > 32 | 1 (≈ 0.915 µM) | – | < 0.03
